Results taken from ChEMBL document CHEMBL1135760, “Anilinoquinazoline inhibitors of fructose 1,6-bisphosphatase bind at a novel allosteric site: synthesis, in vitro characterization, and X-ray crystallography” (J Med Chem, 2002).

How the values were obtained:
[1] = biological target: Fructose-1,6-bisphosphatase 1 (Rattus norvegicus, UniProt P19112, Q51K/Q56H); assay: Concentration required for 50% Inhibition against (F16BP) Fructose-1,6-bisphosphatase in rat double mutant (Gln50Lys Gln55His) enzyme using malachite green assay
How it was run: (§1)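 Recombinant rat liver F16BPase (wild type or Gln50Lys/Gln55His double, Gln50Lys or Gln55His single mutants), expressed in E. coli BL21(DE3) and purified, 40 ng/well. Enzyme added to substrate plus compound with no preincubation. Final buffer was 50 mM HEPES pH 7.2, 100 mM KCl, 2 mM MgCl2, 2 mM EGTA, 1 mM DTT, 500 μM fructose-1,6-bisphosphate. Incubation 40 min at room temperature. Released phosphate read at 620 nm with ammonium molybdate/malachite green. Means of ≥3 experiments. Dose-response tested up to 10 μM.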

[2] = biological target: T1, Fructose-1,6-bisphosphatase 1 (Rattus norvegicus, UniProt P19112, Q56H); assay: Concentration required for 50% Inhibition against (F16BP) Fructose-1,6-bisphosphatase in rat single mutant (Gln55His) enzyme using malachite green assay; how it was run: as §1
[3] = biological target: T2, Fructose-1,6-bisphosphatase 1 (Rattus norvegicus, UniProt P19112); assay: Concentration required for 50% Inhibition against (F16BP) Fructose-1,6-bisphosphatase in rat wild type enzyme using malachite green assay; how it was run: as §1
T2 sequence (P19112 whole entry): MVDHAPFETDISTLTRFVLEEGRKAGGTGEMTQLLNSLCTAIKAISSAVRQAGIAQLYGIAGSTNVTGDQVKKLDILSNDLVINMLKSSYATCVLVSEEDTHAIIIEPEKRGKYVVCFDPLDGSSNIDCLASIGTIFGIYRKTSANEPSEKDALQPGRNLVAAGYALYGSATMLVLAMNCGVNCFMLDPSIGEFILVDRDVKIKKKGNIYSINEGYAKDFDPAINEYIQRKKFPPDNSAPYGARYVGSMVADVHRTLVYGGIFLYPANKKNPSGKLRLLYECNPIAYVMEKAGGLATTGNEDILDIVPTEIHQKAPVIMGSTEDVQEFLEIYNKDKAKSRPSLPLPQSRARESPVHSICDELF

[4] = Inhibition of human recombinant wild type fructose-1,6-bisphosphatase (F16BP)
[5] = biological target: Fructose-1,6-bisphosphatase 1 (Rattus norvegicus, UniProt P19112, Q51K); assay: Concentration required for 50% Inhibition against (F16BP) Fructose-1,6-bisphosphatase in rat single mutant (Gln50Lys) enzyme using malachite green assay; how it was run: as §1
[6] = biological target: T1, Fructose-1,6-bisphosphatase 1; assay: Concentration required for 50% Inhibition against (F16BP) Fructose-1,6-bisphosphatase in rat single mutant(Gln55His) enzyme using malachite green assay; how it was run: as §1

Sequence of Fructose-1,6-bisphosphatase 1 (Rattus norvegicus, UniProt P19112, Q51K) (P19112 2-363 Q51K limits assumed): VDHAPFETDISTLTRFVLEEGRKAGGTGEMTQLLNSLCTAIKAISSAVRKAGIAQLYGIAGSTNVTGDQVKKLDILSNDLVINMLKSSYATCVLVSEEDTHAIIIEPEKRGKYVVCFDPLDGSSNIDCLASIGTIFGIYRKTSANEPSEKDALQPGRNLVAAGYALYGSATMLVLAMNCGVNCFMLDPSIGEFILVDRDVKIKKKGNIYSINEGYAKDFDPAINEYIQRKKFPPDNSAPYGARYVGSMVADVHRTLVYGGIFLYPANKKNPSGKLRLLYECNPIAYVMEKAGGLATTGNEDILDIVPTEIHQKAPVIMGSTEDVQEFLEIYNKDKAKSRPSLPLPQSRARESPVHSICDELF
Sequence of Fructose-1,6-bisphosphatase 1 (Rattus norvegicus, UniProt P19112, Q51K/Q56H) (P19112 2-363 Q51K/Q56H limits assumed): as the sequence (P19112 2-363 Q51K limits assumed) above, with Q55H counted along it
T1 sequence (P19112 2-363 Q56H limits assumed): as the sequence (P19112 2-363 Q51K limits assumed) above, with K50Q, Q55H counted along it

**Q.** With `CCOc1cc2ncnc(Nc3cccc(-c4csc(C(N)=O)n4)c3)c2cc1OCC` as the compound, how does the IC50 [1] read?
**A.** 0.52 µM

**Q.** And the IC50 [2]?
**A.** 3 µM

**Q.** And the IC50 [3]?
**A.** > 10 µM

**Q.** And the IC50 [4]?
**A.** 0.93 µM

**Q.** What about the IC50 [5] of the same compound?
**A.** > 10 µM

**Q.** With `CCOc1cc2ncnc(Nc3cccc(-c4csc(CO)n4)c3)c2cc1OCC` as the compound, how does the IC50 [1] read?
**A.** 0.34 µM

**Q.** And the IC50 [2]?
**A.** 2.9 µM

**Q.** And the IC50 [3]?
**A.** > 10 µM

**Q.** What about the IC50 [5] of the same compound?
**A.** > 10 µM

**Q.** With `CCOc1cc2ncnc(Nc3cccc(-c4csc(C)n4)c3)c2cc1OCC` as the compound, how does the IC50 [1] read?
**A.** 0.79 µM

**Q.** And the IC50 [3]?
**A.** > 10 µM

**Q.** What about the IC50 [4] of the same compound?
**A.** 0.64 µM

**Q.** And the IC50 [5]?
**A.** > 10 µM

**Q.** And the IC50 [6]?
**A.** 3.8 µM
